Results reported in ChEMBL document CHEMBL4390662, “Design, synthesis and biological evaluation of novel α-acyloxy carboxamides via Passerini reaction as caspase 3/7 activators” (Eur J Med Chem, 2019).
Values after ≈ are worked out from the molar mass of the structure shown. Values belong to the molecule of their own block, whether it stands above or below them. Active and inactive are the calls of the source. The rule behind the calls is not given here.

Columns and labels:
WI-38 = test: Cytotoxicity against human WI38 cells assessed as cell growth inhibition incubated for 72 hrs by MTT assay; assay type: cell-based; conditions: for IC50: Homo sapiens, WI-38, 72 h; for EC100: human, wi-38, 72 h
Summary of the method: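 Wi-38 fibroblasts grown in DMEM with 10% FBS and seeded at 5×10^3 per well. Attachment 24 h, then serial concentrations for 72 h at 37°C, 5% CO2. MTT stock (5 mg/mL) added for 3 h at 37°C, DMSO solubilization, absorbance at 570 nm. IC50 estimated.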

MCF7 = test: Cytotoxicity against human MCF7 cells assessed as cell growth inhibition incubated for 72 hrs by MTT assay; assay type: functional, cell-based; conditions: MCF7, 72 h
Summary of the method: (§1)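 Cells grown in RPMI-1640 with 10% FBS and seeded at 5×10^3 per well. After 24 h, serial concentrations given for 72 h at 37°C, 5% CO2. Then 5 mg/mL MTT stock added for 3 h, formazan dissolved in DMSO, A570 read. IC50 calculated from the curves.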

[1] = Selectivity index, ratio of IC50 for human WI38 cells to IC50 for human MCF7 cells; assay type: toxicity; conditions: WI38 cells versus MCF7 cells, read-out: Ratio IC50
Summary of the method: (§2)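 SI calculated as IC50 on normal Wi-38 fibroblasts divided by IC50 on the cancer cell line. Both came from 72 h MTT assays.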

NFS-60 = test: Cytotoxicity against mouse NFS60 cells assessed as cell growth inhibition incubated for 72 hrs by MTT assay; assay type: functional, cell-based; conditions: NFS-60, 72 h; summary of the method: as §1
HepG2 = test: Cytotoxicity against human HepG2 cells assessed as cell growth inhibition incubated for 72 hrs by MTT assay; assay type: functional, cell-based; conditions: HepG2, 72 h; summary of the method: as §1
[2] = Selectivity index, ratio of IC50 for human WI38 cells to IC50 for mouse NFS60 cells; summary of the method: as §2
[3] = Selectivity index, ratio of IC50 for human WI38 cells to IC50 for human HepG2 cells; assay type: toxicity; conditions: WI38 cells versus HepG2 cells, read-out: Ratio IC50; summary of the method: as §2
Staphylococcus aureus [4] = test: Antimicrobial activity against Staphylococcus aureus ATCC 25923 incubated for 24 hrs by microdilution assay; assay type: functional
Summary of the method: (§3)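 Two-fold serial dilutions of test solutions made in Mueller Hinton broth and inoculated. Incubated at 37°C for 24 h. MIC taken as the lowest concentration with no growth. Ciprofloxacin is the antibacterial reference, fluconazole the antifungal one, and DMSO the blank.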

Escherichia coli [5] = test: Antimicrobial activity against Escherichia coli ATCC 25922 incubated for 24 hrs by microdilution assay; assay type: functional; conditions: ATCC 25922, 24 h; summary of the method: as §3
Candida albicans [6] = test: Antimicrobial activity against Candida albicans ATCC 90028 incubated for 24 hrs by microdilution assay; assay type: functional; summary of the method: as §3
Staphylococcus aureus [7] = test: Antimicrobial activity against Staphylococcus aureus ATCC 25923 incubated for 24 hrs by agar well diffusion assay; assay type: functional
Summary of the method: (§4)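 Nutrient agar spread with 100 µL inoculum: bacteria at 1×10^8 CFU/mL, fungi at 1×10^6 CFU/mL. 10 mm wells loaded with 100 µL of compound in DMSO (final 1 mg/mL). Bacteria incubated 24 h at 37 °C, fungi 48 h at 28 °C. Inhibition zones measured in mm. Ciprofloxacin and fluconazole standards at 1 mg/mL, DMSO negative control.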

Enterococcus faecalis = test: Antimicrobial activity against Enterococcus faecalis ATCC 29212 incubated for 24 hrs by agar well diffusion assay; assay type: functional; summary of the method: as §4
Pseudomonas aeruginosa = test: Antimicrobial activity against Pseudomonas aeruginosa ATCC 27853 incubated for 24 hrs by agar well diffusion assay; assay type: functional; summary of the method: as §4
Escherichia coli [8] = test: Antimicrobial activity against Escherichia coli ATCC 25922 incubated for 24 hrs by agar well diffusion assay; assay type: functional; summary of the method: as §4
Candida albicans [9] = test: Antimicrobial activity against Candida albicans ATCC 90028 incubated for 48 hrs by agar well diffusion assay; assay type: functional; summary of the method: as §4

SMILES: Cc1ccccc1C(=O)OC1(C(=O)Nc2ccc([N+](=O)[O-])cc2)CCCCC1
IC50 (WI-38): 352 nM | EC100 (WI-38): 0.018 µM | IC50 (MCF7): 516 nM | selectivity ratio [1]: 0.682

SMILES: CC1(C)CC(=O)C=C(Nc2ccc([N+](=O)[O-])cc2)C1
IC50 (WI-38): 319 nM | EC100 (WI-38): 0.157 µM | IC50 (MCF7): 597 nM | IC50 (NFS-60): 645 nM | IC50 (HepG2): 667 nM | selectivity ratio [1]: 0.534 | Ratio IC50 [2]: 0.494 | selectivity ratio [3]: 0.478

SMILES: O=C(OC1(C(=O)Nc2ccc([N+](=O)[O-])cc2)C(=O)c2ccccc2C1=O)c1ccc(C(F)(F)F)cc1
IC50 (WI-38): 1960 nM | EC100 (WI-38): 0.635 µM | IC50 (MCF7): 393 nM | IC50 (NFS-60): 484 nM | IC50 (HepG2): 428 nM | selectivity ratio [1]: 5 | Ratio IC50 [2]: 4.057 | selectivity ratio [3]: 4.59

SMILES: O=C(CCC(=O)OC1(C(=O)Nc2ccc([N+](=O)[O-])cc2)CCCCC1)OC1(C(=O)Nc2ccc([N+](=O)[O-])cc2)CCCCC1
IC50 (WI-38): 203 nM | EC100 (WI-38): 0.02 µM

MIC (Staphylococcus aureus [4]): inactive | MIC (Escherichia coli [5]): 3.5 mM (≈ 1020 µg/mL) | MIC (Candida albicans [6]): inactive
SMILES: O=COC1(C(=O)Nc2ccc([N+](=O)[O-])cc2)CCCCC1
IC50 (WI-38): 46.3 nM | EC100 (WI-38): 0.0271 µM | IC50 (MCF7): 35.4 nM | IC50 (NFS-60): 33.8 nM | IC50 (HepG2): 34.1 nM | selectivity ratio [1]: 1.31 | Ratio IC50 [2]: 1.369 | selectivity ratio [3]: 1.36 | diameter of the inhibition zone (DIZ) (Staphylococcus aureus [7]): inactive | diameter of the inhibition zone (DIZ) (Enterococcus faecalis): 12 mm | diameter of the inhibition zone (DIZ) (Pseudomonas aeruginosa): 18 mm | diameter of the inhibition zone (DIZ) (Escherichia coli [8]): 15 mm | diameter of the inhibition zone (DIZ) (Candida albicans [9]): inactive

SMILES: CC(=O)OC1(C(=O)Nc2ccc([N+](=O)[O-])cc2)CCCCC1
IC50 (WI-38): 386 nM | EC100 (WI-38): 0.122 µM | IC50 (MCF7): 403 nM | IC50 (NFS-60): 517 nM | IC50 (HepG2): 519 nM | selectivity ratio [1]: 0.957 | Ratio IC50 [2]: 0.746 | selectivity ratio [3]: 0.743

SMILES: CCOC(=O)c1ccccc1C(=O)OC1(C(=O)Nc2ccc([N+](=O)[O-])cc2)CCCCC1
IC50 (WI-38): 386 nM | EC100 (WI-38): 0.122 µM | IC50 (MCF7): 444 nM | IC50 (NFS-60): 488 nM | IC50 (HepG2): 517 nM | selectivity ratio [1]: 0.869 | Ratio IC50 [2]: 0.79 | selectivity ratio [3]: 0.746

SMILES: O=C(OC1(C(=O)Nc2ccc([N+](=O)[O-])cc2)CCCCC1)c1ccc(Br)cc1
IC50 (WI-38): 523 nM | EC100 (WI-38): 0.0095 µM | IC50 (MCF7): 237 nM | IC50 (NFS-60): 236 nM | IC50 (HepG2): 284 nM | selectivity ratio [1]: 2.21 | Ratio IC50 [2]: 2.216 | selectivity ratio [3]: 1.84

SMILES: O=C(OC1(C(=O)Nc2ccc([N+](=O)[O-])cc2)CCCCC1)c1ccc(C(F)(F)F)cc1
IC50 (WI-38): 185 nM | EC100 (WI-38): 0.0398 µM | IC50 (MCF7): 27.1 nM | IC50 (NFS-60): 26 nM | IC50 (HepG2): 29.1 nM | selectivity ratio [1]: 6.83 | Ratio IC50 [2]: 7.115 | selectivity ratio [3]: 6.36 | diameter of the inhibition zone (DIZ) (Staphylococcus aureus [7]): inactive | diameter of the inhibition zone (DIZ) (Enterococcus faecalis): inactive | diameter of the inhibition zone (DIZ) (Pseudomonas aeruginosa): inactive | diameter of the inhibition zone (DIZ) (Escherichia coli [8]): inactive | diameter of the inhibition zone (DIZ) (Candida albicans [9]): inactive
